Measurements as given in ChEMBL document CHEMBL3227917, “Structure-activity relationships of dimeric Catharanthus alkaloids. 2. Experimental antitumor activities of N-substituted deacetylvinblastine amide (vindesine) sulfates” (J Med Chem, 1979).

Assays:
[1] = Antitumor activity against mouse Gardner lymphosarcoma allografted in C3H mouse assessed as tumor growth inhibition at 0.5 mg/kg, ip administered daily for 8 to 10 days; type: functional; conditions: route intraperitoneal, read-out: TGI
In short: (§1)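 Gardner lymphosarcoma in C3H mice; sulfate salts unless noted, given ip daily for 8–10 days, treatment starting 8 days after tumor implantation. Tumor growth inhibition scored as –, 0–25%; +, 26–50%; ++, 51–75%; +++, 76–100%; T, lethal to ≥5 of 10 animals per group. Average of one or more tests.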

[2] = Antitumor activity against mouse Gardner lymphosarcoma allografted in C3H mouse assessed as tumor growth inhibition at 0.40 mg/kg, ip administered daily for 8 to 10 days; type: functional; conditions: route intraperitoneal, read-out: TGI; in short: as §1
[3] = Antitumor activity against mouse Gardner lymphosarcoma allografted in C3H mouse assessed as tumor growth inhibition at 0.10 mg/kg, ip administered daily for 8 to 10 days; type: functional; conditions: route intraperitoneal, read-out: TGI; in short: as §1
[4] = Antitumor activity against mouse Gardner lymphosarcoma allografted in C3H mouse assessed as tumor growth inhibition at 0.20 mg/kg, ip administered daily for 8 to 10 days; type: functional; conditions: route intraperitoneal, read-out: TGI; in short: as §1
[5] = Antitumor activity against mouse Gardner lymphosarcoma allografted in C3H mouse assessed as tumor growth inhibition at 0.25 mg/kg, ip administered daily for 8 to 10 days; type: functional; conditions: route intraperitoneal, read-out: TGI; in short: as §1
[6] = Antitumor activity against mouse Gardner lymphosarcoma allografted in C3H mouse assessed as tumor growth inhibition at 0.125 mg/kg, ip administered daily for 8 to 10 days; type: functional; conditions: route intraperitoneal, read-out: TGI; in short: as §1
[7] = Antitumor activity against mouse Ridgway osteogenic sarcoma allografted in AKR mouse assessed as tumor growth inhibition at 0.10 mg/kg, ip administered daily for 8 to 10 days compound treatment commenced 8 days after tumor implantation; type: functional; conditions: route intraperitoneal, read-out: TGI
[8] = test system: CHO; assay: Mitotic arrest in CHO cells assessed as increase in cell accumulation at 0.002 ug/ml; type: functional, Cricetulus griseus
In short: (§2)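 Chinese hamster ovary cells in tissue culture, scored for mitotic arrest as increase in cells in mitotic arrest over control: +++, 40–50%; ++, 15–40%; +, 10–15%; ±, 7–10%; –, 3–7%. Cytotoxicity noted separately.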

[9] = test system: CHO; assay: Mitotic arrest in CHO cells assessed as increase in cell accumulation at 0.02 ug/ml; type: functional, Cricetulus griseus; in short: as §2
[10] = test system: B16; assay: Antitumor activity against mouse B16 cells allografted in C57BL/6 mouse assessed as prolongation of host survival at 1.20 mg/kg, ip administered on days 1,5 and 9; type: functional; conditions: route intraperitoneal
In short: (§3)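 B16 melanoma cells (10⁶ inoculum) implanted ip in C57BL/6 mice; groups of 10. Sulfate salts unless noted, given ip on days 1, 5 and 9. Single test. Survival prolongation is expressed as percent versus controls, with survivors counted on day 60. Toxic means deaths of ≥5 of 10 animals before the first control death.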

[11] = test system: B16; assay: Antitumor activity against mouse B16 cells allografted in C57BL/6 mouse assessed as prolongation of host survival at 0.60 mg/kg, ip administered on days 1,5 and 9; type: functional; conditions: route intraperitoneal; in short: as §3
[12] = test system: B16; assay: Antitumor activity against mouse B16 cells allografted in C57BL/6 mouse assessed as prolongation of host survival at 0.90 mg/kg, ip administered on days 1,5 and 9; type: functional; conditions: route intraperitoneal; in short: as §3
[13] = Antitumor activity against mouse Ridgway osteogenic sarcoma allografted in AKR mouse assessed as tumor growth inhibition at 0.40 mg/kg, ip administered daily for 8 to 10 days compound treatment commenced 8 days after tumor implantation; type: functional; conditions: route intraperitoneal, read-out: TGI
[14] = Antitumor activity against mouse Ridgway osteogenic sarcoma allografted in AKR mouse assessed as tumor growth inhibition at 0.20 mg/kg, ip administered daily for 8 to 10 days compound treatment commenced 8 days after tumor implantation; type: functional; conditions: route intraperitoneal, read-out: TGI
[15] = test system: CHO; assay: Mitotic arrest in CHO cells assessed as increase in cell accumulation at 0.2 ug/ml; type: functional, Cricetulus griseus; in short: as §2
[16] = Antitumor activity against mouse Gardner lymphosarcoma allografted in C3H mouse assessed as tumor growth inhibition at 0.05 mg/kg, ip administered daily for 8 to 10 days; type: functional; conditions: route intraperitoneal, read-out: TGI; in short: as §1
[17] = Toxicity in iv dosed mouse assessed as lethality; type: organism-based; conditions: in vivo
[18] = Antitumor activity against mouse P1534 cells allografted in DBA2 mouse assessed as tumor growth inhibition at 0.10 mg/kg, ip administered daily for 8 to 10 days; type: functional; conditions: route intraperitoneal, read-out: TGI
In short: (§4)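 P1534(J) leukemia implanted sc in DBA2 mice; sulfate salts dosed ip daily for 8–10 days. Growth inhibition scored –, 0–25%; +, 26–50%; ++, 51–75%; +++, 76–100%; T, lethal to ≥5 of 10 animals per group. Average of one or more tests.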

[19] = Antitumor activity against mouse Ridgway osteogenic sarcoma allografted in AKR mouse assessed as tumor growth inhibition at 0.05 mg/kg, ip administered daily for 8 to 10 days compound treatment commenced 8 days after tumor implantation; type: functional; conditions: route intraperitoneal, read-out: TGI
[20] = Antitumor activity against mouse P1534 cells allografted in DBA2 mouse assessed as tumor growth inhibition at 0.20 mg/kg, ip administered daily for 8 to 10 days; type: functional; conditions: route intraperitoneal, read-out: TGI; in short: as §4
[21] = Antitumor activity against mouse P1534 cells allografted in DBA2 mouse assessed as tumor growth inhibition at 0.40 mg/kg, ip administered daily for 8 to 10 days; type: functional; conditions: route intraperitoneal, read-out: TGI; in short: as §4

Row | Structure (SMILES) | inhibition in vivo at 0.4 mg/kg [2] | inhibition in vivo at 0.1 mg/kg [3] | inhibition in vivo at 0.2 mg/kg [4] | inhibition in vivo at 0.1 mg/kg [7] | inhibition in vivo at 0.4 mg/kg [13] | inhibition in vivo at 0.2 mg/kg [14] | inhibition in vivo at 0.05 mg/kg [19] | other results
1 | CC[C@]1(O)C[C@H]2CN(CCc3c([nH]c4ccccc34)[C@@](C(=O)OC)(c3cc4c(cc3OC)N(C)[C@H]3[C@@](O)(C(=O)NCCNC(C)=O)[C@H](O)[C@]5(CC)C=CCN6CC[C@]43[C@@H]65)C2)C1 | 76% | 76% | 76% | – | – | – | – | inhibition in vivo at 0.5 mg/kg [1]: 76%; inhibition in vivo at 0.25 mg/kg [5]: 76%; inhibition in vivo at 0.125 mg/kg [6]: 51%
2 | CC[C@]1(O)C[C@H]2CN(CCc3c([nH]c4ccccc34)[C@@](C(=O)OC)(c3cc4c(cc3OC)N(C)[C@H]3[C@@](O)(C(=O)NCCO)[C@H](O)[C@]5(CC)C=CCN6CC[C@]43[C@@H]65)C2)C1.O=S(=O)(O)O | 76% | 76% | 76% | 76% | 76% | 76% | 51% | Activity [8]: 3%; Activity [9]: 15%; survival at 1.2 mg/kg [10]: 93%; survival at 0.6 mg/kg [11]: 51%; survival at 0.9 mg/kg [12]: 97%; Activity [15]: 15%; inhibition in vivo at 0.05 mg/kg [16]: 76%; LD50 [17]: 4.4 mg/kg; inhibition in vivo at 0.1 mg/kg [18]: 51%
3 | CC[C@]1(O)C[C@H]2CN(CCc3c([nH]c4ccccc34)[C@@](C(=O)OC)(c3cc4c(cc3OC)N(C)[C@H]3[C@@](O)(C(=O)NCCCO)[C@H](O)[C@]5(CC)C=CCN6CC[C@]43[C@@H]65)C2)C1 | 76% | – | 51% | 76% | 76% | 76% | 26% | inhibition in vivo at 0.2 mg/kg [20]: 76%; inhibition in vivo at 0.4 mg/kg [21]: 76%
